The results in this text go back to ChEMBL document CHEMBL3745678, “Novel β-Carboline/Hydroxamic Acid Hybrids Targeting Both Histone Deacetylase and DNA Display High Anticancer Activity via Regulation of the p53 Signaling Pathway” (J Med Chem, 2015).

Test [1] deals with LoVo. Description: Antiproliferative activity against human LoVo cells assessed as cell viability after 48 hrs by MTT assay. It counts as functional, cell-based. For orientation: Formazan colour is commonly taken as a measure of viable cells.
The next test relates to SW480. Kind of test: Antiproliferative activity against human SW480 cells assessed as cell viability after 48 hrs by MTT assay. It counts as functional, cell-based. To be noted: SW480, 48 h.
Test [2] is described as follows: Antiproliferative activity against human HCT116 cells assessed as cell viability after 48 hrs by MTT assay. It counts as functional, cell-based, HCT-116. Conditions: Homo sapiens, HCT-116, 48 h.
The next test deals with Histone deacetylase. Description: Inhibition of HDAC in human HeLa cell nuclear extract using Boc-Lys (Ac)-AMC as substrate after 60 mins by fluorometric analysis. It counts as cell-based.
The test system of a further test is SW-620. Description: Antiproliferative activity against human SW620 cells at 25 uM after 48 hrs by MTT assay. It counts as functional, cell-based. Put shortly: (§1)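 Single-point screen at 25 µM in HCT116, SW620 and LOVO cells. Cells seeded at 10^4 cells/ml in DMEM + 10% FBS and left to adhere overnight at 37 °C, 5% CO2. MTT read 48 h after dosing with 0.1% DMSO as the negative control. Inhibition % = (1 − OD treated/OD control) × 100; mean ± SD of three measurements.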

Test [3] in a line: Antiproliferative activity against human SW620 cells assessed as cell viability after 48 hrs by MTT assay. It counts as functional, cell-based. Conditions: SW-620, 48 h.
The test system of test [4] is LoVo. Kind of test: Antiproliferative activity against human LoVo cells at 25 uM after 48 hrs by MTT assay. It counts as functional, cell-based. In a few lines:
as §1

For a further test, the system named is HCT-116. Description: Antiproliferative activity against human HCT116 cells at 25 uM after 48 hrs by MTT assay. It counts as functional, cell-based. In a few lines:
as §1

For test [5], the target named is T1, Protein deacetylase HDAC6 (Homo sapiens, UniProt Q9UBN7).
T1 sequence (Q9UBN7 whole entry): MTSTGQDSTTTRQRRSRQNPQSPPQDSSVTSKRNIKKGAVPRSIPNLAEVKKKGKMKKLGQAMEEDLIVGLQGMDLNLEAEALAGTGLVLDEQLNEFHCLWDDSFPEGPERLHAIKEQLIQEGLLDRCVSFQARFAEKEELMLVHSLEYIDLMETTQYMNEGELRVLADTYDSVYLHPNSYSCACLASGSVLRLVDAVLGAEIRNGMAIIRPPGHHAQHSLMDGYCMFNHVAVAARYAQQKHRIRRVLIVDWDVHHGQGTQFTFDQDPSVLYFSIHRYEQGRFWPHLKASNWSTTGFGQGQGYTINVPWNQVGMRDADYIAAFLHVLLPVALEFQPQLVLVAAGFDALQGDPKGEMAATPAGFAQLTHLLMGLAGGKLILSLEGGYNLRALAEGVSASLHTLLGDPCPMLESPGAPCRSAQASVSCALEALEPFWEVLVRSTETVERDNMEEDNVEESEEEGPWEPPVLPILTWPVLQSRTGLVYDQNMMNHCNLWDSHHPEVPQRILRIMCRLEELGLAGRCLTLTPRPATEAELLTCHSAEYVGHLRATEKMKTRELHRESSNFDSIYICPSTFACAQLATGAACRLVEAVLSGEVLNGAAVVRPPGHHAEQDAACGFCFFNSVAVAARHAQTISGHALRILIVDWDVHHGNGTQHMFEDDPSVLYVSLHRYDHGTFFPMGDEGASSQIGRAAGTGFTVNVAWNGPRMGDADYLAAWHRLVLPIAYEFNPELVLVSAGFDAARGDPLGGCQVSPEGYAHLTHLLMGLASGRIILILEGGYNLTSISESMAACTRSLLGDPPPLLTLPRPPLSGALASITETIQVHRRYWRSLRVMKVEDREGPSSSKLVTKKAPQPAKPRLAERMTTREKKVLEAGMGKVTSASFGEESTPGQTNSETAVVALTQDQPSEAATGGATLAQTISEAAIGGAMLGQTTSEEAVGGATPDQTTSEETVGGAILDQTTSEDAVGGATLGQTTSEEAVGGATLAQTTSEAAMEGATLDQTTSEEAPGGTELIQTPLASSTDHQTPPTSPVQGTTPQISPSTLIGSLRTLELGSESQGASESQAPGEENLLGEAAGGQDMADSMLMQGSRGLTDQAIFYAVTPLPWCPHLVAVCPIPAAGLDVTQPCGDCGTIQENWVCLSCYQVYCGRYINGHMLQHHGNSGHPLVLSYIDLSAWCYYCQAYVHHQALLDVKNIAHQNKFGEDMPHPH
Kind of test: Inhibition of recombinant human HDAC6 using Boc-Lys (Ac)-AMC as substrate after 60 mins by fluorometric analysis.

The next test has as its target T2, Histone deacetylase 8 (Homo sapiens, UniProt Q9BY41).
T2 sequence (Q9BY41 whole entry): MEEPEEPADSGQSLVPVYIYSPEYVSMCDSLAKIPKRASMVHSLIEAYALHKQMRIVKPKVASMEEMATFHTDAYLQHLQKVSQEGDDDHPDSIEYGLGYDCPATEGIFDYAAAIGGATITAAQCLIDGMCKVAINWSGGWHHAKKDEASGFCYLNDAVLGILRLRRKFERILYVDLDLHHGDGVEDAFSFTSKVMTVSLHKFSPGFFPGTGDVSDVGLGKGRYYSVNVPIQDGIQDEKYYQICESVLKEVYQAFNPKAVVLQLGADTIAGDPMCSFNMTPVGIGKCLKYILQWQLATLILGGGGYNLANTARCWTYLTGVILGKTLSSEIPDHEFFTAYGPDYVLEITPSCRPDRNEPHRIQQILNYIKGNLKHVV
Kind of test: Inhibition of recombinant human HDAC8 using Boc-Lys (Ac)-AMC as substrate after 60 mins by fluorometric analysis.

Another test addresses Histone deacetylase 1 (Homo sapiens, UniProt Q13547). Description: Inhibition of recombinant human HDAC1 using Boc-Lys (Ac)-AMC as substrate after 60 mins by fluorometric analysis.

The source made the active and inactive calls. The calls are words filed in the database; no cut-off is given here.

Histone deacetylase 1, sequence (Q13547 whole entry): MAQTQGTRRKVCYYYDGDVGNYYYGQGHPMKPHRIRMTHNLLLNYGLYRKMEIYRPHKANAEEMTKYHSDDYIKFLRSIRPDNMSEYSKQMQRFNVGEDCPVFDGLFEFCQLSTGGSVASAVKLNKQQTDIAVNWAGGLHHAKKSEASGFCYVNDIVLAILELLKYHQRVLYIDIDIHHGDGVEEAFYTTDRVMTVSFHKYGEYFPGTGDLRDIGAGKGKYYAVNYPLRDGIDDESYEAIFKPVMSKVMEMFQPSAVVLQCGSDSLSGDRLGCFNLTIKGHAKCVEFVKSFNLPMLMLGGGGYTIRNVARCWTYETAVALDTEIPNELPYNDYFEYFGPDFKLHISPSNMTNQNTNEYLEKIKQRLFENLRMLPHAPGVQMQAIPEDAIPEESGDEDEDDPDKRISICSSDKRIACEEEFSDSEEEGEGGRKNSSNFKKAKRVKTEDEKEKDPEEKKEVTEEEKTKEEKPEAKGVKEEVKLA

What is called IC50 is the midpoint of a concentration-inhibition curve. With `COc1ccc(-c2nc(C(=O)NCC(=O)NO)cc3c2[nH]c2ccccc23)cc1`, the IC50 in the test with LoVo [1] was over 12.5 µM; in the test on SW480, 10.5 µM; in [2], over 12.5 µM; on Histone deacetylase, 3.02 µM; in [3], 6.92 µM. For the same compound, the outcome with SW-620, in the test on LoVo [4] and in the test with HCT-116 was Active.
With `O=C(CCCCNC(=O)c1cc2c(cn1)[nH]c1ccccc12)NO`, the IC50 at Histone deacetylase worked out at 1.43 µM. The outcome in the test on SW-620, in the test on LoVo [4] and with HCT-116 was inactive.
On to `Cc1nc(C(=O)NCCCC(=O)NO)cc2c1[nH]c1ccccc12`, for which, on Histone deacetylase, the IC50 amounted to 1.21 µM. The result with SW-620, with LoVo [4] and with HCT-116 was inactive.
With `COc1ccc(-c2nc(C(=O)NCCC(=O)NO)cc3c2[nH]c2ccccc23)cc1`, the IC50 with LoVo [1] stood at 9.01 µM; with SW480, 11.2 µM; in test [2] it was 8.64 µM; on Histone deacetylase, 1.31 µM; in test [3] it was 6.73 µM. Also, the result in the test on SW-620, in the test on LoVo [4] and in the test on HCT-116 was Active.
The compound `O=C(CCCCCNC(=O)c1cc2c(cn1)[nH]c1ccccc12)NO` had an IC50 against Histone deacetylase of 1.81 µM. Also, the outcome in the test on SW-620, in the test with LoVo [4] and with HCT-116 was inactive.
Consider `Cc1nc(C(=O)NCCCCC(=O)NO)cc2c1[nH]c1ccccc12`, for which, at Histone deacetylase, the IC50 was found to be 1.26 µM. Further, the outcome in the test on SW-620, with LoVo [4] and with HCT-116 was inactive.
On to `COc1ccc(-c2nc(NC(=O)NCCC(=O)NO)cc3c4ccccc4n(C)c23)cc1`, for which the IC50 in the test with LoVo [1] was found to be 5.66 µM; in the test with SW480, 4.4 µM; in [2] it was 4.27 µM; against Histone deacetylase it was 1.33 µM; in test [3], 5.02 µM.
Turning to `Cc1nc(C(=O)NCCC(=O)NO)cc2c1[nH]c1ccccc12`, the IC50 against Histone deacetylase was determined as 2.45 µM. Moreover, the result in the test on SW-620, in the test with LoVo [4] and with HCT-116 was inactive.
In turn, `Cc1nc(C(=O)NCCCCCC(=O)NO)cc2c1[nH]c1ccccc12` showed an IC50 against Histone deacetylase of 1.43 µM. Moreover, the outcome in the test with SW-620, with LoVo [4] and with HCT-116 was inactive.
`COc1ccc(-c2nc(NC(=O)NCC(=O)NO)cc3c2[nH]c2ccccc23)cc1`: the IC50 in the test with LoVo [1] is 9.36 µM; in the test on SW480 it was 10.1 µM; in test [2], 8.52 µM; against Histone deacetylase it was 2.24 µM; in test [3], 7.12 µM.
Turning to `O=C(CCCNC(=O)c1cc2c(cn1)[nH]c1ccccc12)NO`, at Histone deacetylase, the IC50 came to 1.56 µM. Moreover, the outcome in the test with SW-620, in the test with LoVo [4] and in the test with HCT-116 was inactive.
As to `COc1ccc(-c2nc(NC(=O)NCCCCC(=O)NO)cc3c4ccccc4n(C)c23)cc1`, the IC50 with LoVo [1] was 6.24 µM; in the test on SW480, 5.8 µM; in test [2] it was 3.87 µM; against Histone deacetylase, 0.86 µM; in test [3], 5.09 µM.
In turn, `O=C(CNC(=O)c1cc2c(cn1)[nH]c1ccccc12)NO` came in with an IC50 against Histone deacetylase of 6.17 µM. Besides, the outcome with SW-620, with LoVo [4] and in the test with HCT-116 was inactive.
Regarding `COc1ccc(-c2nc(C(=O)NCCCCCC(=O)NO)cc3c2[nH]c2ccccc23)cc1`, the IC50 in the test on LoVo [1] was determined as 7.9 µM; with SW480, 9.83 µM; in [2], 7.16 µM; against Histone deacetylase, 1.17 µM; in test [3], 8.06 µM. For the same compound, the result in the test on SW-620, with LoVo [4] and with HCT-116 was Active.
Compound `Cc1nc(C(=O)NCC(=O)NO)cc2c1[nH]c1ccccc12` gave a half-inhibitory concentration (IC50) on Histone deacetylase of 5.37 µM. The outcome with SW-620, with LoVo [4] and with HCT-116 was inactive.
As to `COc1ccc(-c2nc(NC(=O)NCCCCC(=O)NO)cc3c2[nH]c2ccccc23)cc1`, the IC50 in the test with LoVo [1] worked out at 2.17 µM; in the test on SW480, 1.73 µM; in [2], 0.99 µM; on Histone deacetylase, 0.35 µM; in [5], 0.093 µM; in test [3] it was 2.02 µM. Besides, the IC50 on Histone deacetylase 8 was 0.2 µM; at Histone deacetylase 1 it was 0.079 µM.
With `COc1ccc(-c2nc(NC(=O)NCC(=O)NO)cc3c4ccccc4n(C)c23)cc1`, the concentration for half-maximal inhibition (IC50) in the test with LoVo [1] was over 12.5 µM; in the test with SW480, 9.81 µM; in test [2] it was 9.3 µM; at Histone deacetylase, 3.16 µM; in test [3], 8.36 µM.
In the case of `O=C(CCNC(=O)c1cc2c(cn1)[nH]c1ccccc12)NO`, on Histone deacetylase, the half-maximal inhibitory concentration (IC50) was 3.23 µM. For the same compound, the result with SW-620, with LoVo [4] and with HCT-116 was inactive.
Take `COc1ccc(-c2nc(NC(=O)NCCCCCC(=O)NO)cc3c2[nH]c2ccccc23)cc1`: the IC50 was 7.34 µM in the test on LoVo [1]; 5.09 µM in the test on SW480; 4.84 µM in test [2]; 0.82 µM against Histone deacetylase; 6.25 µM in test [3].
As to `COc1ccc(-c2nc(NC(=O)NCCC(=O)NO)cc3c2[nH]c2ccccc23)cc1`, the IC50 with LoVo [1] came to 3.61 µM; in the test with SW480 it was 3.11 µM; in test [2], 3.08 µM; on Histone deacetylase, 0.43 µM; in test [5] it was 0.36 µM; in test [3] it was 2.69 µM. Moreover, the IC50 is 0.43 µM at Histone deacetylase 8 and 0.11 µM at Histone deacetylase 1.
For `COc1ccc(-c2nc(NC(=O)NCCCCCC(=O)NO)cc3c4ccccc4n(C)c23)cc1`, the IC50 was over 12.5 µM with LoVo [1]; over 12.5 µM in the test on SW480; 8.76 µM in test [2]; 1.05 µM on Histone deacetylase; 9.53 µM in test [3].
On to `COc1ccc(-c2nc(C(=O)NCCCCC(=O)NO)cc3c2[nH]c2ccccc23)cc1`, for which the half-maximal inhibitory concentration (IC50) worked out at 5.28 µM with LoVo [1]; 4.43 µM with SW480; 3.35 µM in test [2]; 0.81 µM at Histone deacetylase; 2.53 µM in [3]. The result in the test with SW-620, in the test with LoVo [4] and in the test on HCT-116 was Active.
